Assay outcomes deposited in PubChem by several laboratories.
An excerpt weighted towards active compounds, which were near 2.2% of everything screened.
Tn6 DDE FP – inhibitors of Tn6 peptide binding to fibrin DD(E), primary screen, biochemical, fluorescence polarization, human fibrin, Tn6 probe; Fibrinogen beta chain (Homo sapiens), P02675; inhibition, % at 8.3 µM; 370,000 tested, 0.21% active; AID 720509, 2013; Fibrin DD(E) TRITC-Tn6 fluorescence polarization displacement;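 active means inhibition above a per-campaign cutoff: mean of compounds within control limits plus 3 SD, cut at about 15% in these data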;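 further: 0% = median of all compound wells on the plate and 100% = blocking peptide control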
SKN-1 inh – suppressors of acrylamide-induced Pgst-4::GFP reporter in worms, primary screen, SKN-1 inhibitor project, whole organism, uHTS, GFP/RFP fluorescence ratio, strain VP596; 360,000 tested, 0.49% active; inhibition, % at 21.8 µM; C. elegans VP596 Pgst-4::GFP/RFP ratio, 24 h;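 active means interference check ratio from 0.5 to 1.5 plus GFP to RFP signal ratio inhibition reaching or exceeding a fixed threshold, cut at about 30% in these data, passing the limit was not always enough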
Tn7 DDE FP – inhibitors of Tn7 peptide binding to fibrin DD(E), primary screen, biochemical, fluorescence polarization, human fibrin, Tn7 probe; FP displacement of FITC-Tn7 peptide from fibrin DD(E); 0% = median of compound wells per plate; inhibition, % at 8.3 µM; 370,000 tested, 0.13% active; AID 720508, 2013;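 active means inhibition above the mean of compounds falling within the control limits plus 3 SD of them, cut at about 14% in these data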;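 further: 0% = plate median of compound wells and 100% = 10 µM Aha-Tn7 peptide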
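Assay system: Human clot-derived fibrin DD(E) complex | Buffer or medium: Tris/NaCl/CaCl2 buffer, pH 7.8 | Repeats: One replicate per compound | Benchmarks: Aha-Tn7 high control | Measure: % inhibition scaled between sample-field median and high-control FP | Schedule: 10 min plus 3 h, room temperature | Signal: Fluorescence polarization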
Neddylation inh – inhibitors of cullin neddylation, primary screen, biochemical, TR-FRET, uHTS, NAE and Ubc12; NEDD8-conjugating enzyme Ubc12 (Homo sapiens) + NEDD8-activating enzyme E1 regulatory …; calls only at 25 µM; 360,000 tested, 0.58% active; in the data active means inhibition above about 36%
Target sequence (P61081 whole entry, looked up): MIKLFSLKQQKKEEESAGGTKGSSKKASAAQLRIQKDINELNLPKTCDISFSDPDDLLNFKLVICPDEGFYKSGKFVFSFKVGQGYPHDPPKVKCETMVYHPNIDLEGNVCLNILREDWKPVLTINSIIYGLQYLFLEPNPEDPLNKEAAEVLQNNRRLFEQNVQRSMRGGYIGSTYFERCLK
Target sequence (Q13564 whole entry, looked up): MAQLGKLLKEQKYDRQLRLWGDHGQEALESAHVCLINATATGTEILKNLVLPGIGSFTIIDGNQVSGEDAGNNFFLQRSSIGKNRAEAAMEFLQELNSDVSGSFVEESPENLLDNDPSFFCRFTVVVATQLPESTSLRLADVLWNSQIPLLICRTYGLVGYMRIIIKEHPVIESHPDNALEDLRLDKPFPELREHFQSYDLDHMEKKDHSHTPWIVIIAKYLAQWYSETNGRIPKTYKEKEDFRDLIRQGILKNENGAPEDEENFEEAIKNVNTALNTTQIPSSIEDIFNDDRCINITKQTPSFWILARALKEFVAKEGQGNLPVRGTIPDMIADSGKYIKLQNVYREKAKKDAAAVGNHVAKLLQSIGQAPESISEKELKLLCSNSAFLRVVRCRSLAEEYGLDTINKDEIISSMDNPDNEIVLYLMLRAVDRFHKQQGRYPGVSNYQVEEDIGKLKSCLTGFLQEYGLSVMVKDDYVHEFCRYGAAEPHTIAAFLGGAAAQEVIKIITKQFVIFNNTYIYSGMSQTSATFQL
KLK7 zymogen act – proKLK7 zymogen activators, primary screen, biochemical, fluorescence intensity; purified proKLK7, EDANS-DABCYL substrate fluorescence; 100% is mature enzyme control, 0% vehicle; activation, % at 7 µM; 370,000 tested, 0.9% active;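 active means activation above the mean of all tested compounds plus 3 SD, computed per campaign excluding outliers beyond control limits, cut at about 13% in these data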
MT1-MMP act inh – blockers of MT1-MMP proenzyme processing, primary screen, HT1080 RFP-PRO-GFP cells, GFP/RFP fluorescence | GFP/RFP ratio fluorescence, overnight; percent of plate control window, DMSO zero | GFP/RFP ratio change, % at 20 µM | 360,000 tested, 0.061% active;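 active means GFP/RFP ratio change of at least 30% with cell ATP level not reduced by more than half and red fluorescence within 50% of control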
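Assay system – RFP-PRO-GFP reporter HT1080 cells · Compound dosing – single dose of 20 µM compound, 1% DMSO final · Incubation – overnight compound exposure at 37 °C · Measure – GFP/RFP fluorescence ratio · Benchmarks – DMSO wells and RFP-L50D-GFP cells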
Numbers without * were called inactive; i = inactive; . = not tested or not shown; + = active, no number.

SMILES	Tn6 DDE FP	SKN-1 inh	Tn7 DDE FP	Neddylation inh	KLK7 zymogen act	MT1-MMP act inh
COC1=CC(=O)c2c(ccc3ncnc(N)c23)C1=O	3.9	20.9	-5.6	i	1.8	-102.3
Cc1cc2nn(-c3ccc(Cl)cc3)nc2cc1N	1.9	20.4	-9.9	.	-13.8	0.1
Nc1ccc(C=C2C=Cc3ccccc32)cc1	9.9	52.4*	3.6	i	-0.5	3.5
COc1ccc(Nc2cc3n(c(=O)n2)CCc2cc(OC)c(OC)cc2-3)cc1	-5.5	8.2	-1.1	+	4.5	6.6
CCCCCCN1CCS(=O)(=O)N(Cc2ccc(OC)cc2)C(C(=O)OC)C1 (stereo unspecified)	4.3	.	-3.5	.	-0.5	.
CC(C)C(CCNCc1ccccn1)c1ccc(Cl)cc1 (stereo unspecified)	4.5	38.3*	-4.2	i	-0.1	2.4
C/C(=N\OCc1ccc(C#N)cc1)c1cc2ccccc2o1	12.3	54.2*	0.9	i	0.9	5.1
COC(=O)C1=C(C)NC(=O)NC1c1ccc2c(c1)OCO2 (stereo unspecified)	-10.1	3.1	-1.0	i	0.2	3.0
Cc1ccc(/C(N)=N/OC(=O)c2ccco2)cc1	4.9	85.3*	-10.0	i	0.6	-0.2
CCOP(=O)(c1ccccc1)C(O)c1ccc(F)cc1 (stereo unspecified)	8.6	-5.1	2.5	i	0.2	6.1
COCCCNc1nc2ccccc2nc1NS(=O)(=O)c1ccc(C)c(C)c1	1.5	-2.6	5.8	+	3.8	-5.7
O=C(N/N=C/c1cccc([N+](=O)[O-])c1)c1cc2c(ccc3ccccc32)o1	-5.1	9.0	1.4	i	0.4	5.2
O=C(CCl)N1c2ccccc2Oc2ccc3ccccc3c21	38.7*	79.8	16.1*	i	1.0	-43.8
CC(C)(C)c1ccc(OCC(O)CNC(=O)c2ccccc2C(=O)O)cc1 (stereo unspecified)	-3.3	11.7	-2.8	i	-0.4	21.3
CC(=O)Nc1ccc(S(=O)(=O)NCCNS(=O)(=O)c2ccc(NC(C)=O)cc2)cc1	5.0	7.8	4.5	i	0.0	2.5
CCC(C)(C)NC(=O)C(c1cccn1C)N(C(=O)Cn1nnc2ccccc21)c1ccc(OC)cc1OC (stereo unspecified)	3.2	43.2*	4.9	i	0.0	-4.5
N/C(=N\OC(=O)Cc1cccs1)c1ccc(Br)cc1	8.5	60.7*	4.7	i	0.3	1.0
Nc1ncccc1C(=O)OCC(=O)N1CCN(S(=O)(=O)c2ccc(Cl)cc2)CC1	1.3	-0.8	-0.7	+	2.3	-11.2
N#Cc1cc2c(=O)n3ccccc3nc2n(-c2ccc(Cl)cc2)c1=O	5.0	16.6	4.8	i	3.3	-2.9
Cc1ccc(C)c(S(=O)(=O)Nc2ccc(C(=O)NCC(c3ccco3)N(C)C)cc2)c1 (stereo unspecified)	-2.9	10.4	7.2	i	-0.3	2.0
Cc1c(C)c2c(OCC(=O)NCc3ccncc3)cc3c(c2oc1=O)CCC(C)(C)O3	4.9	4.8	-4.7	i	-7.3	11.7
CCC(CC)NC(=O)COC(=O)c1ccc(OCC(=O)Nc2ccccc2OC)c(OC)c1	5.4	4.5	1.4	i	-0.8	1.9
CC(=O)Nc1cc(C(F)(F)F)ccc1OCC1CCCO1 (stereo unspecified)	12.5	36.5*	6.4	i	-0.2	1.6
COc1ccc(/C(N)=N/OC(=O)c2ccco2)cc1	2.5	51.1*	2.7	i	-0.9	1.8
CCCC1(C(=O)OCC)NC(c2ccc(N(C)C)cc2)C2C(=O)N(c3ccccc3)C(=O)C21 (stereo unspecified)	2.8	38.5*	-3.4	i	-0.3	3.4
